Data: ChEMBL document CHEMBL2390935, “Synthesis and pharmacological properties of a new hydrophilic and orally bioavailable 5-HT4 antagonist” (Eur J Med Chem, 2013)

Key:
[1] = target: T1, 5-hydroxytryptamine receptor 4 (Homo sapiens, UniProt Q13639); assay: Antagonist activity at human 5-HT4B receptor expressed in HEK293 cells assessed as inhibition of 5-HT-stimulated adenylyl cyclase activity after 20 mins; type: functional, cell-based
Method in brief: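 Membranes from HEK293 cells stably expressing human 5-HT4(b). Adenylyl cyclase activity stimulated by 1 µM 5-HT. Inhibition measured across a concentration range of test compound.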

[2] = target: T1, 5-hydroxytryptamine receptor 4; assay: Displacement of [3H]GR113808 from human 5-HT4B receptor expressed in HEK293 cells after 1 hr by liquid scintillation counting analysis; type: cell-based
Method in brief: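 Competitive binding with 0.3 nM [3H]GR113808 on membranes from HEK293 cells stably expressing human 5-HT4(b).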

Rattus norvegicus [3] = assay: AUC in Sprague-Dawley rat assessed as 2-[4-[[4-(3,4-dihydro-2H-[1,3]oxazino[3,2-a]indole-10-carbonyloxymethyl)-1-piperidinyl]methyl]phenyl]-2-methylpropanoic acid level at 10 mg/kg, po by LC-MS/MS analysis; type: ADME, organism-based, Plasma; set-up: dose 10 mg/kg, route oral; details: in vivo
Method in brief: (§1)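 Male Sprague-Dawley rats, 10 mg/kg p.o. in 10% ethanol/water or 2% β-cyclodextrin (1.0 mg/ml), n = 2–3. Tail-vein and terminal cardiac blood taken under isoflurane at 5 min–24 h. Plasma acidified and acetonitrile-precipitated, then the free acid measured by LC-MS MRM (LOQ 0.5 ng/ml). Non-compartmental analysis per animal, averaged. T1/2 from the terminal log-linear regression; Cmax and Tmax read directly.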

[4] = 1-octanol-PBS partition coefficient, log D of the compound at pH 7.4 by shake-flask method; type: physicochemical
Rattus norvegicus [5] = assay: AUC in Sprague-Dawley rat at 10 mg/kg, po by LC-MS/MS analysis; type: ADME, organism-based, Plasma; set-up: dose 10 mg/kg, route oral; details: in vivo
Method in brief: (§2)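 Male Sprague-Dawley rats (n = 3 per compound, n = 2 for the medoxomil prodrug) given 10 mg/kg p.o., in 10% ethanol in water or in 2% β-cyclodextrin (1.0 mg/ml). Tail-vein and terminal blood taken to 24 h. Plasma acidified and acetonitrile-precipitated. Free acid quantified by UPLC-ESI MRM MS. Non-compartmental analysis for each animal, then averaged; AUC by linear trapezoidal rule extrapolated to infinity; Cmax and Tmax read directly; T1/2 from terminal slope.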

Rattus norvegicus [6] = assay: Cmax in Sprague-Dawley rat assessed as 2-[4-[[4-(3,4-dihydro-2H-[1,3]oxazino[3,2-a]indole-10-carbonyloxymethyl)-1-piperidinyl]methyl]phenyl]-2-methylpropanoic acid level at 10 mg/kg, po by LC-MS/MS analysis; type: ADME, organism-based; set-up: dose 10 mg/kg, route oral; details: in vivo; method in brief: as §1
Rattus norvegicus [7] = assay: Tmax in Sprague-Dawley rat assessed as 2-[4-[[4-(3,4-dihydro-2H-[1,3]oxazino[3,2-a]indole-10-carbonyloxymethyl)-1-piperidinyl]methyl]phenyl]-2-methylpropanoic acid level at 10 mg/kg, po by LC-MS/MS analysis; type: ADME, organism-based; set-up: dose 10 mg/kg, route oral; details: in vivo; method in brief: as §1
[8] = Elimination half life in Sprague-Dawley rat at 10 mg/kg, po by LC-MS/MS analysis; type: ADME, organism-based; set-up: dose 10 mg/kg, route oral; details: in vivo, read-out: beta t1/2; method in brief: as §2
Rattus norvegicus [9] = assay: Elimination half life in Sprague-Dawley rat assessed as 2-[4-[[4-(3,4-dihydro-2H-[1,3]oxazino[3,2-a]indole-10-carbonyloxymethyl)-1-piperidinyl]methyl]phenyl]-2-methylpropanoic acid level at 10 mg/kg, po by LC-MS/MS analysis; type: ADME, organism-based; set-up: dose 10 mg/kg, route oral; details: in vivo; method in brief: as §1
[10] = Cmax in Sprague-Dawley rat at 10 mg/kg, po by LC-MS/MS analysis; type: ADME, organism-based; set-up: dose 10 mg/kg, route oral; details: in vivo; method in brief: as §2
[11] = Tmax in Sprague-Dawley rat at 10 mg/kg, po by LC-MS/MS analysis; type: ADME, organism-based; set-up: dose 10 mg/kg, route oral; details: in vivo; method in brief: as §2
[12] = Oral bioavailability in Sprague-Dawley rat at 10 mg/kg by LC-MS/MS analysis; type: ADME, organism-based; details: in vivo
Method in brief: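 Male Sprague-Dawley rats dosed 10 mg/kg p.o. and 1 mg/kg i.v. Plasma free acid measured by LC-MS/MS at timed samples up to 24 h. Non-compartmental AUC (trapezoidal, extrapolated to infinity). F = (AUC p.o./dose p.o.)/(AUC i.v./dose i.v.), expressed in %.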

Rattus norvegicus [13] = assay: Oral bioavailability in Sprague-Dawley rat assessed as 2-[4-[[4-(3,4-dihydro-2H-[1,3]oxazino[3,2-a]indole-10-carbonyloxymethyl)-1-piperidinyl]methyl]phenyl]-2-methylpropanoic acid level at 10 mg/kg by LC-MS/MS analysis; type: ADME, organism-based; details: in vivo
Method in brief: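 Rats given 10 mg/kg orally and, for the free acid, 1 mg/kg i.v. Free-acid plasma levels measured by LC-MS at timed points. AUC by linear trapezoidal rule, extrapolated to infinity. F = (AUC p.o./dose p.o.)/(AUC i.v./dose i.v.), reported as %.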

[14] = target: Voltage-gated inwardly rectifying potassium channel KCNH2 (Homo sapiens, UniProt Q12809); assay: Inhibition of human ERG expressed in HEK293 cells by whole-cell patch-clamp technique; type: cell-based
Voltage-gated inwardly rectifying potassium channel KCNH2, sequence (Q12809 whole entry, the tested form may be a part): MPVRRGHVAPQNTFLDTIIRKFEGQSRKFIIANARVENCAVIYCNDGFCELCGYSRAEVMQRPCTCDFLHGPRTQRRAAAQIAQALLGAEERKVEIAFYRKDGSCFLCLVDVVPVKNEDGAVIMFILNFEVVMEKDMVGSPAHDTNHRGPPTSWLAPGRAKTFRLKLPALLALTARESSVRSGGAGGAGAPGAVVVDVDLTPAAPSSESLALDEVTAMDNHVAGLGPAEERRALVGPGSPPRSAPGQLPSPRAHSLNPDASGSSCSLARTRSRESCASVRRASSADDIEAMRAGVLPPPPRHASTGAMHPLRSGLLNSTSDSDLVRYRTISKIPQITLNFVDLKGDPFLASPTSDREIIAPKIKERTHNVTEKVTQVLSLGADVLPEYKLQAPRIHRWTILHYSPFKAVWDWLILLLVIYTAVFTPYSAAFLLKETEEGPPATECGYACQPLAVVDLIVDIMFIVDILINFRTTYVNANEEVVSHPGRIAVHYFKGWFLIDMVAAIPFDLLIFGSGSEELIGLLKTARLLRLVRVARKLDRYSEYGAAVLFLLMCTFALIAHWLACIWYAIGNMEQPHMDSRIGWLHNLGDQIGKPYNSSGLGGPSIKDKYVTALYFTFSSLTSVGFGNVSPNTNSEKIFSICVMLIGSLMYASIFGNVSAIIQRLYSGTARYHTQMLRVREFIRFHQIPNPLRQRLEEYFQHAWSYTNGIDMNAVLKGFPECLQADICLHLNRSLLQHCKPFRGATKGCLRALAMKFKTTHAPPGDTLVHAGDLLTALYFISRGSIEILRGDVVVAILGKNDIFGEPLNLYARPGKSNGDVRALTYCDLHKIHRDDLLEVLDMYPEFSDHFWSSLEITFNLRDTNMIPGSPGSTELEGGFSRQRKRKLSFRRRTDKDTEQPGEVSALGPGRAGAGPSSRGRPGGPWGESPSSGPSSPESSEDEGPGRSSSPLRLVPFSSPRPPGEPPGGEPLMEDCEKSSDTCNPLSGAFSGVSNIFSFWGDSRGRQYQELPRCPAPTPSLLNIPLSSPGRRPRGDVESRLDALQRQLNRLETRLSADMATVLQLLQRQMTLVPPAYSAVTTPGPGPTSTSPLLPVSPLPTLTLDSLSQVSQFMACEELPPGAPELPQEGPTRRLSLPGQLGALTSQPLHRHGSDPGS
Method in brief: (§3)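 Whole-cell patch clamp on isolated hERG-expressing cells superfused with HB-PSS, one cell per coverslip, holding potential -80 mV. Peak tail current averaged over 5–10 pulses. Baseline taken before exposure; ascending concentrations applied to steady state without washout, at least 3 cells per concentration. Residual current corrected for time-matched vehicle rundown. IC50 from a Hill-type fit. Terfenadine 50 nM served as positive control.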

[15] = Metabolic stability in human liver microsomes assessed as compound remaining at 2 uM after 60 mins by LC-MS analysis; type: ADME, Microsome; details: read-out: Stability
Method in brief: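 Pooled human liver microsomes (30 donors) at 0.5 mg protein/ml, 2 µM substrate, 1% DMSO, 1 mM NADPH plus 1 mM UDPGA, 37 °C. Cofactor-free parallel incubations run. Samples taken at 0, 10, 30 and 60 min and quenched with ice-cold acetonitrile. Disappearance judged by LC-MS peak area against the 0 min sample without cofactors.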

hERG (KCNH2) = hERG (KCNH2) (Homo sapiens, UniProt Q12809); assay: Inhibition of human ERG expressed in HEK293 cells at 100 uM by whole-cell patch-clamp technique relative to control; type: cell-based; details: HEK293 cells expressing human ERG; method in brief: as §3
hERG (KCNH2), sequence (Q12809 whole entry): as the sequence (Q12809 whole entry, the tested form may be a part) above

T1 sequence (Q13639 whole entry): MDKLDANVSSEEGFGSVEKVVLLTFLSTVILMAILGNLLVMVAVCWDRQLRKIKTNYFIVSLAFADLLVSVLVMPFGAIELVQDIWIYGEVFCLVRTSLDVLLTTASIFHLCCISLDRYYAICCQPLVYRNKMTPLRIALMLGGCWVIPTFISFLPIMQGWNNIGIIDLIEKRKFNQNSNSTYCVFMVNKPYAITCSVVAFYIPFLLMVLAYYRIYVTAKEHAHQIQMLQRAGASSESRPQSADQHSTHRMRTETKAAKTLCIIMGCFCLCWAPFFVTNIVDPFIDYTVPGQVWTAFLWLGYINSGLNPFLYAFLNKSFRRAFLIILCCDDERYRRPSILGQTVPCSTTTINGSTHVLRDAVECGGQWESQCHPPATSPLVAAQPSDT

Structure (SMILES): CCCCN1CCC(CNC(=O)c2c3n(c4ccccc24)CCCO3)CC1 [PIBOSEROD]
- pKb [1]: 9.1
- Ki [2]: 0.1 nM

Structure (SMILES): CC(C)(C)c1ccc(CN2CCC(COC(=O)c3c4n(c5ccccc35)CCCO4)CC2)cc1
- AUC (Rattus norvegicus [3]): 127 ng·h/mL
- logD [4]: 2.4
- AUC (Rattus norvegicus [5]): 533 ng·h/mL
- Cmax (Rattus norvegicus [6]): 13 ng/mL
- Tmax (Rattus norvegicus [7]): 80 min
- half-life [8]: 1610 min
- beta t1/2 (Rattus norvegicus [9]): 1190 min
- Cmax [10]: 33 ng/mL
- Tmax [11]: 5.67 h
- bioavailability [12]: 6%
- F (Rattus norvegicus [13]): 1%

Structure (SMILES): CC(C)(C(=O)O)c1ccc(CN2CCC(COC(=O)c3c4n(c5ccccc35)CCCO4)CC2)cc1
- IC50 [14]: 69 µM
- logD [4]: -1.2
- AUC (Rattus norvegicus [5]): 285 ng·h/mL
- half-life [8]: 364 min
- Cmax [10]: 130 ng/mL
- Tmax [11]: 0.2 h
- bioavailability [12]: 3%
- remaining at 1 h, 2 µM [15]: < 0.1%
- pKb [1]: 8.6
- inhibition at 100 µM (hERG (KCNH2)): 55.8%
- Ki [2]: 0.126 nM

Structure (SMILES): Cc1oc(=O)oc1COC(=O)C(C)(C)c1ccc(CN2CCC(COC(=O)c3c4n(c5ccccc35)CCCO4)CC2)cc1
- AUC (Rattus norvegicus [3]): 1206 ng·h/mL
- logD [4]: 2.2
- Cmax (Rattus norvegicus [6]): 817 ng/mL
- Tmax (Rattus norvegicus [7]): 30 min
- beta t1/2 (Rattus norvegicus [9]): 72 min
- F (Rattus norvegicus [13]): 16%

Structure (SMILES): Cn1cc(C(=O)OCC2CCN(CCNS(C)(=O)=O)CC2)c2ccccc21
- pKb [1]: 8.7
- Ki [2]: 0.0398 nM
